Sampled rows, rich in hits. Any-hit rate of the full collection: about 2.4%.
JMJD2C inh: inhibitors of GASC-1 histone demethylase, primary screen, biochemical, fluorescence, DELFIA europium | GST-JMJD2C(1-420) H3K9me3 demethylation | inhibition, % at 2.35 µM | 0.069% of 330,000 active;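 active = more than half of a compound's replicate wells show inhibition beyond 50%, single wells judged on their own value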;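 also: signal counts dimethyl H3K9 product captured on neutravidin plate; 0% = median of DMSO wells and 100% = 0.3 times that DMSO median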
CTSL1 counter: Fasciola hepatica cathepsin L1 inhibitors, primary screen, counter-screen for PFM18AAP inhibitor project, biochemical, QFRET, fluorogenic peptide substrate; recombinant F. hepatica cathepsin L1, Z-Leu-Arg-MCA fluorescence; inhibition, % at 5.96 µM; 0.49% of 300,000 active; AID 1906, 2009;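 active = inhibition above the mean of all tested compounds plus 3 SD, set per screening campaign, cut at about 17% in these data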;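 also: 0% = plate median of test compound wells and 100% = 1 µM Z-Phe-Ala-diazomethylketone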
p-CIP stab down: p/CIP-EGFP fusion destabilizers, primary screen, fluorescence, F442A cells; decrease of EGFP signal, % at 10 µM; 16 h; AID 1984, 2009; Q05BA5; 0.01% of 290,000 active;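 active = EGFP signal decrease of at least 30% at 10 µM or well 3 SD below plate mean, unless failing retest; inactive = the rest, including hits failing retest or dose response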
PP5 primary: PP5 phosphatase inhibitors, primary screen, biochemical, fluorescence. 0.18% of 320,000 active. Serine/threonine-protein phosphatase 5 (Homo sapiens), P53041. inhibition, % at 6.7 µM. purified PP5c, OMFP substrate fluorescence;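 active = inhibition above the campaign's mean inhibition across all tested compounds plus 3 SD, cut at about 9.5% in these data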;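 also: 0% = DMSO only and 100% = 100 µM cantharidin control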
Target sequence (P53041 whole entry, looked up): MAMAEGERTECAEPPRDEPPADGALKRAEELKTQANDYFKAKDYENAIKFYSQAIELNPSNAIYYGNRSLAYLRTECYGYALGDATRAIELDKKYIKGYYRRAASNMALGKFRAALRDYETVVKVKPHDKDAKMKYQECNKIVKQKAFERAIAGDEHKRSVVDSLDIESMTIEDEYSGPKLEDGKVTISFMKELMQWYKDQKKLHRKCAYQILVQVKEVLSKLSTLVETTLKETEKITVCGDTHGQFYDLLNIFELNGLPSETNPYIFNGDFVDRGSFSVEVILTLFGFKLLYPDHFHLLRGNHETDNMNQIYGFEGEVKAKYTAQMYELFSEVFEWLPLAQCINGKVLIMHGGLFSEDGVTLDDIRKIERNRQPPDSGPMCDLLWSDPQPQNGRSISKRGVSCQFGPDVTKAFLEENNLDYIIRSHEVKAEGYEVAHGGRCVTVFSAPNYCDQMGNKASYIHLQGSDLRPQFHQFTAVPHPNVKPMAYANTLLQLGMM
Cardio protect: cardioprotection against H2O2-induced cell death, primary screen, uHTS, H9c2 cells, ATPLite luminescence; H9c2 cardiomyocytes, H2O2 injury protection, 2 h; AID 588492, 2011; 0.63% of 360,000 active; protection from H2O2 cell death, % at 20 µM;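 active = compounds giving at least 50% protection of heart cells from peroxide-induced death in the single-dose screen, raw or plate-pattern-corrected value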;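 also: 0% = DMSO wells with peroxide and 100% = DMSO wells without peroxide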
T cruzi repl: inhibitors of intracellular T. cruzi growth, primary screen, luminescence, NIH3T3 host cells; T. cruzi beta-gal in NIH3T3, 90 h; inhibition, % (test concentration not listed); 1.4% of 300,000 active;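 active = mean inhibition across valid replicates above about 55%, limit read from the data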;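 also: signal also drops with host cell toxicity which is not excluded here; 0% = plate median of DMSO wells and 100% = zero luminescence signal; higher percent means less beta-gal luminescence so fewer parasites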
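Material: NIH/3T3 host cells with β-galactosidase reporter T. cruzi; Input: 5,000 host fibroblasts per well; Medium: DMEM, 2% fetal bovine serum; Compound: 50 nL DMSO compound solution per well; Schedule: 3 h host attachment, then at least 90 h co-culture; Detection: luminescent β-galactosidase signal after 60 min lysis.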
An asterisk follows results filed as active; ? = inconclusive; . = no result given.

SMILES	JMJD2C inh	CTSL1 counter	p-CIP stab down	PP5 primary	Cardio protect	T cruzi repl
COc1ccc2c(c1)c(C(O)CN1CCN(Cc3ccc4c(c3)OCO4)CC1)c(C)n2C (configuration not stated)	-6	5	8	1	13	30
O=C(NC1CC2CCC1C2)C1COc2ccccc2O1 (configuration not stated)	68*	2	-18	-5	4	-3
CN1C(=O)C(C)(C)c2cc(S(=O)(=O)NCC3CCC(C(=O)NCc4ccccc4)CC3)ccc21 (configuration not stated)	-11	-4	0	3	0	-7
O=C(O)CCCC(=O)N1CC(=O)Nc2ccccc21	14	-2	-8	-1	4	-1
CC(=O)Nc1cncc(-c2cccc(C(=O)N3CCOCC3)c2)n1	.	.	.	.	2	.
CC(=O)n1cc(/C=N/NC(=O)c2ccc([N+](=O)[O-])cc2)c2ccccc21	-1	0	-6	3	11	-13
Cc1cc(C)nc(N(C#N)CC(=O)c2ccccc2)n1	3	69*	-17	1	-2	-8
COc1cc(-c2cnc3c(NC=O)cc(-c4cccc(NC(C)=O)c4)cn23)cc(OC)c1OC	.	.	.	.	54*	.
CC(=O)NCCNc1nc2c(-c3cccc(C)c3)nnn2c2ccccc12	28	-7	-11	1	6	-10
O=C(NCCc1ccc(Cl)cc1)C(=O)Nc1cc2c3c(c1)CC(=O)N3CCC2	18	2	.	-2	42	1
CCOc1ccc(C(CC(=O)O)NC(=O)C(c2ccccc2)c2ccccc2)cc1OC (configuration not stated)	15	.	.	-1	-4	.
Cc1ccc(F)cc1NC(=O)C1C2CCC(O2)C1C(=O)O (configuration not stated)	-4	1	-20	64*	6	-14
O=C(NCC1CCCO1)c1cc2c([nH]c3ccccc32)c(-c2cccc(Br)c2)n1 (configuration not stated)	?	-2	-15	7	7	55*
COc1ccc(/C=N/OCC(=O)NC(c2ccccc2)c2ccccc2)cc1OC	2	3	-12	1	-19	57*
Cc1ccccc1OCC(O)Cn1c(=N)n(Cc2ccccc2)c2ccccc21 (configuration not stated)	0	0	-16	4	-18	55*
O=C(/C=C/c1cccc([N+](=O)[O-])c1)c1ccc([N+](=O)[O-])o1	4	-1	.	3	-23	56*
Cc1ccccc1NC(=O)c1cn(-c2ccccc2)nc1-c1ccccc1	-4	1	-2	5	-5	-1
Cc1[nH]c(=O)[nH]c(=O)c1NC(=O)c1ccccc1[N+](=O)[O-]	.	.	.	.	1	.
COc1cccc2sc(Nc3nc(-c4ccccn4)cs3)nc12	-12	0	-1	1	8	75*
C[C@H](CO)N1C[C@H](C)[C@@H](CN(C)S(=O)(=O)c2cccs2)Oc2c(NS(=O)(=O)c3cn(C)cn3)cccc2C1=O	9	.	.	.	0	.
O=C(Nc1cccc(NC(=O)c2cccs2)c1)c1ccc([N+](=O)[O-])o1	-5	5	-18	0	17	68*
Cc1cccc(NS(=O)(=O)c2cc3c(cc2C)N(C)CCO3)c1	-4	65*	-7	2	-14	17
CN(Cc1ccc(OCC(O)CN(C)Cc2ccccc2)cc1)Cc1nccn1C (configuration not stated)	-1	1	6	0	2	6
CCCCCC(=O)Nc1cc(S(=O)(=O)N2CCOCC2)ccc1Oc1ccc(OCC)cc1	13	0	.	3	-6	19
CCOC(=O)c1c(C)[nH]c(C)c1S(=O)(=O)NCC1CCN(Cc2cccc(Cl)c2)CC1	-4	2	-6	3	0	11
SMILES	JMJD2C inh	CTSL1 counter	p-CIP stab down	PP5 primary	Cardio protect	T cruzi repl
CC(OC(=O)c1cccc(-n2cnnn2)c1)C(=O)Nc1ccc(F)cc1 (configuration not stated)	1	-4	-2	3	-8	2
CC(=O)Nc1ccc(C2=CC(=O)C[C@H](c3ccc4c(c3)OCO4)C2)cc1	8	.	.	0	2	.
Fc1ccc(Sc2ccccc2CNC2=NCCN2)cc1	4	-4	1	2	-3	63*
COCC1CCCCN1Cc1cn[nH]c1-c1ccc2cc(OC)ccc2c1 (configuration not stated)	19	2	-19	1	-3	70*
O=c1c2ccccc2sn1-c1cccc(Cl)c1	.	.	.	.	-32	.
O=C(COC(=O)/C=C/c1cn(-c2ccccc2)nc1-c1ccc2c(c1)OCCO2)NC1CCS(=O)(=O)C1 (configuration not stated)	-5	-8	3	4	57*	10
Cn1c(=O)c2[nH]c(NN=Cc3cccc(Br)c3)nc2n(C)c1=O	.	.	.	.	50*	.
COc1cccc2sc(Nc3nnc(-c4ccc(F)cc4)o3)nc12	-14	-1	4	3	35	43
COc1ccc2sc(N(CCCN(C)C)C(=O)c3ccc(S(=O)(=O)N4CCCc5ccccc54)cc3)nc2c1	-15	3	.	3	-20	62*
COc1ccc(CN2CCCCC2C)c(C)c1C (configuration not stated)	50*	2	-4	-1	0	.
CCC(Sc1nc(-c2ccccc2)c(-c2ccccc2)[nH]1)C(=O)O (configuration not stated)	-3	5	-7	1	-2	-5
CC(C)(CNc1ccc(S(=O)(=O)C(F)(F)F)cc1[N+](=O)[O-])N1CCOCC1	-34	4	-6	4	-4	55*
CC(NC(=O)CCSCc1ccccc1F)c1ccccc1 (configuration not stated)	1	2	-6	1	0	-3
O=C(CC1C(=O)NCCN1Cc1ccc(F)cc1)NC1CCCCCCC1 (configuration not stated)	-26	19*	7	1	-5	31
CS(=O)(=O)c1ccc(Cl)c(NC(=O)CCN2C(=O)C3CC=CCC3C2=O)c1 (configuration not stated)	-3	.	.	-1	1	.
CC1CCCCN1c1nc(-c2ccncc2)nc2ccccc12 (configuration not stated)	0	5	-2	0	-4	60*
COc1ccc(-c2cc(NC=O)c3ncc(-c4cccc(C(C)=O)c4)n3c2)cc1	.	.	.	.	65*	.
Cc1cccc(N2CCN(c3cccc(C)c3)C2c2cccnc2)c1	6	-2	-2	1	-8	66*
O=C(NC(NC(=S)Nc1cccc(C(=O)O)c1)C(Cl)(Cl)Cl)OCc1ccccc1 (configuration not stated)	-28	-4	-20	4	0	-17
O=C(c1cnn2c(C(F)(F)F)cc(-c3cccs3)nc12)N1CCCC1	-7	5	-28	1	3	6
O=C(O)c1ccc2c(c1)C(=O)N([C@H](Cc1cccc3ccccc13)C(=O)O)C2=O	.	.	.	.	0	.
